Measured values from PMC11607638 (The FASEB Journal, 2024).
Where two headings read alike, the source gives them in different places. Square brackets hold non-standard residues; d marks the D form. Ends that are not written are not given here. sY = N[C@@H](Cc1ccc(OS(=O)(=O)O)cc1)C(=O)O

What was measured:
SK receptor gene SKR [1] = assay: Fura-2 calcium imaging in perifused SKR-CHO-K1 cells; type: cell-based, Aedes aegypti; conditions: for Reversibility of stimulation upon wash-out in perifused SKR-CHO-K1 cells: Figures 4, 5, 6; for Onset (lag time) of cytosolic calcium oscillations in SKR-CHO-K1 cells: at lower concentrations, Figures 4 and 5
Procedure, shortened: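 CHO-K1 cells at 80–90% confluency were transfected in serum-free medium with pcDNA3.1(+)-SKR using jetPRIME for 24–36 h. Cells were loaded with Fura-2AM (10 µM, 50 min, 37 °C), attached to coated coverslips and perifused in HEPES buffer, pH 7.4. The 340/380 nm excitation ratio was recorded per single cell. Peptides used: SK1 300 pM–30 nM, SK2 3 nM ± devazepide 10 nM, CCK 1–100 nM. Peak area above baseline per 10 min; mean ± SEM, t-test.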

Aedes aegypti [2] = assay: Blood meal size after thoracic peptide injection; type: in vivo; conditions: 24 h
Procedure, shortened: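 Females 3 days post-eclosion, starved 12 h before and 24 h after a 1 µL thoracic injection, then blood-fed. Each mosquito was weighed before and after the meal, and intake was taken as the weight difference. SK2 was given at 50, 100 or 150 pmol/µL against DEPC water, 30 per group. For reversal, SK2 100 µM plus proglumide 14 mM (final, 1:1 mix) was injected and intake weighed 24 h later.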

[3] = Body weight of female mosquitoes after injection; type: in vivo, Aedes aegypti; conditions: for Pre-blood meal body weight among groups: DEPC water, SK2 100 μM, SK2 + proglumide (Figure 3F left)
Procedure, shortened: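 Females 3 days post-eclosion were starved 12 h, given a 1 µL thoracic injection, and starved a further 24 h. They were weighed on a balance immediately before the blood meal, 30 per group.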

[4] = system: mammalian cholecystokinin 1 receptor (CCK1R); assay: Fura-2 calcium imaging in isolated rat pancreatic acini; type: cell-based; conditions: CCK 10 pM
Procedure, shortened: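 Acini came from male Sprague-Dawley rats (250–450 g) by collagenase P digestion (0.2 g/L, 2 × 10 min, 37 °C) in HEPES-buffered saline, pH 7.4. They were loaded with Fura-2AM (10 µM, 30 min) and attached to Cell-Tak- or Matrix-Gel-coated coverslips in a perifusion chamber. The buffer was the same minus BSA, amino acids and trypsin inhibitor. Fluorescence was excited alternately at 340/380 nm and the ratio recorded over time.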

CHO-K1 cells = assay: Fura-2 calcium imaging in un-transfected parental CHO-K1 cells; type: cell-based, Chinese hamster; conditions: 30 nM
Procedure, shortened: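 Un-transfected CHO-K1 cells were grown in DMEM/F12 with 10% FBS, then loaded with Fura-2AM (10 µM, 50 min, 37 °C) and perifused on coated coverslips. They were exposed to SK1 or SK2 at 30 nM. Cytosolic calcium was followed as the 340/380 nm excitation ratio in single cells.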

Aedes aegypti [5] = assay: Blood-feeding time course after thoracic peptide injection; type: in vivo; conditions: Figure 3C
Procedure, shortened: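 Females were given 1 µL thoracic injections of DEPC water, SK1, SK2 (200 µM) or SK1+SK2 (100 µM each, final), then kept in separate cages for 24 h, 20 per group, and offered blood. Feeding was counted as complete when a mosquito stopped and no longer moved actively. Completed feeders were recorded every 10 min until all had fed; run in triplicate.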

SK gene SK = assay: qPCR of SK mRNA in mosquito head after peptide injection; type: in vivo, Aedes aegypti; conditions: after blood feeding 24 h after injection
SK receptor gene SKR [6] = assay: qPCR of SKR mRNA in mosquito head after peptide injection; type: in vivo, Aedes aegypti; conditions: after blood feeding 24 h after injection

Compound: CN1C(=O)[C@@H](NC(=O)c2cc3ccccc3[nH]2)N=C(c2ccccc2)c2ccccc21 [devazepide, reference compound]
- Block of SK2-induced calcium increases in SKR-CHO-K1 cells (antagonism) (SK receptor gene SKR [1]; devazepide 10 nM + SK2 3 nM): no longer induced any calcium increases

Compound: NCCc1ccc(O)c(O)c1 [dopamine, reference compound]
- Calcium response in SKR-CHO-K1 cells (SK receptor gene SKR [1]; dopamine 1 mM): no effect

Compound: CCCN(CCC)C(=O)C(CCC(=O)O)NC(=O)c1ccccc1 (centres unmarked) [proglumide]
- Blood intake after mixed injection vs DEPC water control (Aedes aegypti [2]; proglumide 14 mM + SK2 100 μM, 1 μL): no significant difference
- Blood intake after mixed injection vs single injection of SK2 at 100 μM (Aedes aegypti [2]; proglumide 14 mM + SK2 100 μM, 1 μL, ****p < .0001 (Figure 3F)): higher
- Pre-blood meal body weight among groups [3]: No difference

Compound: CCK: sulfated cholecystokinin octapeptide (CCK), Tocris Cookson #1166 (D[sY]MGWMDF-NH2; UniProt P06307 96-103, looked up) [reference compound]
- Calcium response in SKR-CHO-K1 cells (SK receptor gene SKR [1]; CCK 1 nM): no effect
- Calcium response in SKR-CHO-K1 cells (SK receptor gene SKR [1]; CCK 10 nM and 100 nM): clear calcium increases
- Reversibility of stimulation upon wash-out in perifused SKR-CHO-K1 cells (SK receptor gene SKR [1]): readily washed out
- Efficiency of activating SKR compared with mosquito peptide SK2 (SK receptor gene SKR [1]; SKR-CHO-K1, Figure 6): probably less efficiently than the mosquito peptide SK2
- Calcium response in rat pancreatic acini [4]: robust calcium oscillations

Compound: FDDY(SO3H)GHMRF [SK1]
- Reversibility of stimulation upon wash-out in perifused SKR-CHO-K1 cells (SK receptor gene SKR [1]): long‐lasting even after wash‐out
- Calcium response in SKR-CHO-K1 cells (SK receptor gene SKR [1]; SK1 300 pM): did not elicit any change in calcium levels
- Calcium response in SKR-CHO-K1 cells (SK receptor gene SKR [1]; SK1 at 1, 3, 10, and 30 nM (all)): robust calcium spikes
- Onset (lag time) of cytosolic calcium oscillations in SKR-CHO-K1 cells (SK receptor gene SKR [1]): significant lag time
- EC50 (SK receptor gene SKR [1]; read-out: EC50, calcium spikes (area under the peaks above baseline, per 10 min), SK1, SKR-CHO-K1, Fura-2 F340/F380, monophasic dose-response, N = 5-7): 1.18 nM
- Calcium response in parental CHO-K1 cells (CHO-K1 cells): no effect
- Prolongation of feeding, comparison with SK2 at same concentration (Aedes aegypti [5]; SK1 200 μM): significantly less active
- SK mRNA expression vs DEPC water control (SK gene SK): decrease significantly
- SKR mRNA expression vs DEPC water control (SK receptor gene SKR [6]): No difference

Compound: GGEGEQFDDY(SO3H)GHMRF [SK2]
- Reversibility of stimulation upon wash-out in perifused SKR-CHO-K1 cells (SK receptor gene SKR [1]): long‐lasting even after wash‐out
- Calcium response in SKR-CHO-K1 cells (SK receptor gene SKR [1]; SK2 100 pM): did not stimulate any increases in calcium concentration
- Calcium response in SKR-CHO-K1 cells (SK receptor gene SKR [1]; SK2 3 nM alone (parallel to antagonist experiment)): strong calcium oscillations
- Calcium response in SKR-CHO-K1 cells (SK receptor gene SKR [1]; SK2 at 300 pM, 1, 3, 10, and 30 nM (all)): lasting calcium oscillations
- Onset (lag time) of cytosolic calcium oscillations in SKR-CHO-K1 cells (SK receptor gene SKR [1]): significant lag time
- EC50 (SK receptor gene SKR [1]; read-out: EC50, calcium oscillations (areas under the peak above baseline per 10 min), SK2, SKR-CHO-K1, Fura-2 F340/F380, N = 5-8): 0.251 nM
- Calcium response in parental CHO-K1 cells (CHO-K1 cells): no effect
- Blood intake vs control (Aedes aegypti [2]; SK2 50 μM (50 pmol in 1 μL), thoracic injection, 30 per group): no significant difference
- Prolongation of time to complete a blood meal, vs DEPC water and among peptides (Aedes aegypti [5]; SK1, SK2 at 200 μM, SK1 + SK2 at 100 μM each): stronger prolongation than SK1
- SK mRNA expression vs DEPC water control (SK gene SK): decrease significantly
- SKR mRNA expression vs DEPC water control (SK receptor gene SKR [6]): No difference
- Pre-blood meal body weight among groups [3]: No difference
- Body weight after injection at different doses ([3]; SK2 50, 100, 150 μM (Figure 3E left)): no changes in body weight
